ChEMBL document CHEMBL5046273, “Development of a Novel, Small-Molecule Brain-Penetrant Histone Deacetylase Inhibitor That Enhances Spatial Memory Formation in Mice” (J Med Chem, 2022)
The source made the active and inactive calls. The calls are words filed in the database; no cut-off is given here.

What was measured:
[1] = tested on: DU-145; assay: Cytotoxicity against human DU-145 cells assessed as reduction in cell viability at 0.00125 to 100 uM incubated for 48 hrs by MTT assay; assay type: functional, cell-based; settings: dose 0.00125-100 µM
Outline: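 DU145 cells in DMEM with 10% FBS were seeded at 14 000 cells/well and allowed to adhere for 24 h. Test agents were diluted from 10 mM DMSO stocks (100, 50, 25 µM; 10, 5, 1.25 nM) and applied in triplicate for 48 h at 37 °C, 5% CO2, with DMSO as vehicle. Read-out was 250 µg/mL MTT for 4 h, DMSO solubilization, and A570 with 690 nm reference. Values normalized to DMSO.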

[2] = target: T1, Histone deacetylase 2 (Homo sapiens, UniProt Q92769); assay: Inhibition of recombinant human full-length HDAC2 incubated for 10 mins by Glo-luminescence assay
T1 sequence (Q92769 whole entry): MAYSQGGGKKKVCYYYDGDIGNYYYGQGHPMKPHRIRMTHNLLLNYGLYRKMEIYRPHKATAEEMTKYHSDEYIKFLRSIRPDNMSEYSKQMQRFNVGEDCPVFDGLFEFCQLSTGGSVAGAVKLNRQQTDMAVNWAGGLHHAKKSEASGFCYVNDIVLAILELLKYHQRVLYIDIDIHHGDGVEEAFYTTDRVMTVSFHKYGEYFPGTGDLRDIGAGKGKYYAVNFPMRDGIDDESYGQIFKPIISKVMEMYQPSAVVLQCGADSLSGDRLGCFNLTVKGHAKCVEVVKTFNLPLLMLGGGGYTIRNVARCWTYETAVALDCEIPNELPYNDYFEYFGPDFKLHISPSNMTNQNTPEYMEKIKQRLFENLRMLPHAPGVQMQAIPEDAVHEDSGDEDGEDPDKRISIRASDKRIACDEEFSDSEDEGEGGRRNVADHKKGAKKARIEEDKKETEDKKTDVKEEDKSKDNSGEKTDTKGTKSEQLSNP
Outline: (§1)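 Compounds were serially diluted and incubated with enzyme for 10 min. HDAC-Glo I/II substrate/developer was then added, and luminescence read after 40 min at 23 °C. IC50 from four-parameter fits from two independent titrations, mean ± SD.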

[3] = target: T1, Histone deacetylase 2; assay: Inhibition of recombinant human full-length HDAC2 preincubated for 20 mins with DTT followed by enzyme addition and measured after 10 mins by Glo-luminescence assay; outline: as §1

With `O=C(CC(O)/C=C/CCSSCC/C=C/C(O)CC(=O)Nc1ccccc1)Nc1ccccc1` (stereo not drawn) the Activity [1] was “inactive”, the IC50 [2] was 105 µM and the IC50 [3] was 25 µM.
